Consider 15 compounds from publication PMC6427922 (Bioorganic & medicinal chemistry letters, 2018).

Entries after “also recorded” stand apart in the source; their conditions may differ. Read-outs that look alike come from different tables or passages of the source. Bounds are passed on as bounds.

Series [1] concerns the target T1, hM1 (Homo sapiens, UniProt P11229).
T1 sequence (P11229 1-460): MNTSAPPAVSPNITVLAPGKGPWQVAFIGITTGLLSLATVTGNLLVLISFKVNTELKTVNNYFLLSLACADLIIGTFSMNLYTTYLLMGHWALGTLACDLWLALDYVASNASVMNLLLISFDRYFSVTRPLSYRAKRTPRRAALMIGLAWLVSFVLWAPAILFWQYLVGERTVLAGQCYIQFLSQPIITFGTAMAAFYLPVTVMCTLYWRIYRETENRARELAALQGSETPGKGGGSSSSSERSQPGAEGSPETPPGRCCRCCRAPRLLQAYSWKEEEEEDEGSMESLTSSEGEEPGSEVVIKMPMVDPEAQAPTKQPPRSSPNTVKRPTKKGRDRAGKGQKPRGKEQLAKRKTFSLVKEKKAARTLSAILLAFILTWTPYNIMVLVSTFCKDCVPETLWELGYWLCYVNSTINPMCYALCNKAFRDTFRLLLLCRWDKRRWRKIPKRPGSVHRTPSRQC
Type of series: cell-based. The note with it: for M1 PAM activity in words (relative to 14 or comparators): hM1-CHO. An outline of the steps:
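Calcium mobilization in CHO cells expressing human M1, with a fixed EC20 concentration of acetylcholine present. Read-outs are EC50, pEC50 and ACh Max. Values are means of three independent experiments, each run in triplicate. Fold changes are expressed against a racemic reference compound.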

Series [2] in a line: Metabolite identification studies. It counts as in vitro ADME.
The subject of series [3] is NR1 knock-down mice. The note with it: cited from earlier work.
For series [4] the following is noted: non-human primates; cited from earlier work.
For series [5], the system named is M1. The note with it: cells and native systems; cited from earlier work.
For series [6] the following is noted: mice; cited from earlier work.
The conditions of series [7]: rats; cited from earlier work.
Series [8] has as its system cognitive deficits induced by risperidone. To be noted: cited from earlier work.
Series [9] can be described thus: Predicted hepatic clearance, human. Type of series: in vitro ADME.
Series [10] relates to M3. To be noted: read-out: M3 EC50; selectivity; cited from earlier work.
The target in series [11] is T1, hM1. The note with it: reference compound, racemate of 7; cited from earlier work.
Series [12] relates to M4. To be noted: read-out: M4 EC50; selectivity; cited from earlier work.
The subject of series [13] is M5. To be noted: read-out: M5 EC50; selectivity; cited from earlier work.
In series [14] the test system is M2. The note with it: read-out: M2 EC50; selectivity; cited from earlier work.

Consider `O=C(N[C@H]1CCC[C@@H]1O)C1CN(Cc2ccc(-n3cccn3)cc2)c2ccccc2O1` (some centres unmarked) [25b], for which the “M1 PAM activity in words (relative to 14 or comparators)” value in [1] is listed as “comparable activity”. For `O=C(NC1CCOCC1)C1CN(Cc2ccc(-n3cccn3)cc2)c2ccccc2O1` (centres unmarked) [25d], the “Fold loss in M1 PAM activity on deletion of the hydroxyl group on the pyran ring” value in series [1] (relative to pyran homolog 25c) is recorded as ~ 34 fold. For the compound `NC1CCCCC1NC(=O)C1CN(Cc2ccc(-n3cccn3)cc2)c2ccccc2O1` (centres unmarked) [25e], the “M1 PAM activity in words (relative to 14 or comparators)” value in series [1] is “retained reasonable M1 PAM activity”. Take `O=C(N[C@H]1CCCCC1=O)C1CN(Cc2ccc(-n3cccn3)cc2)c2ccccc2O1` (some centres unmarked) [25f]: the “M1 PAM activity in words (relative to 14 or comparators)” value in series [1] is given as “retained reasonable M1 PAM activity”. Regarding `O=C(Nc1ncccc1O)C1CN(Cc2ccc(-n3cccn3)cc2)c2ccccc2O1` (centres unmarked) [25j], the “M1 PAM activity in words (relative to 14 or comparators)” value in [1] is given as “equipotent to 14”. Moreover, the Route of metabolism result in series [2] is given as “amide hydrolysis by esterases liberating 27”.

With `Cn1nccc1-c1ccc(CN2CC(C(=O)N[C@H]3CCCC[C@@H]3O)Oc3ccccc32)cn1` (some centres unmarked) [28 k], the “M1 PAM activity in words (relative to 14 or comparators)” value in series [1] is “active”.

Take `O=C(N[C@H]1CCCC[C@@H]1O)C1CN(Cc2ccc(-n3cccc3)nc2)c2ccccc2O1` (some centres unmarked) [28j]: in series [1], the “M1 PAM activity in words (relative to 14 or comparators)” value is recorded as “increase in M1 PAM potency”. On to `Cn1cc(-c2ccc(Cn3cc(C(=O)N[C@H]4CCCC[C@@H]4O)c4c(F)cc(F)cc43)cn2)cn1` [compound 6], for which, in series [3], the “Efficacy in NR1 knock-down mice” value is listed as “robust efficacy”. Consider `O=C(N[C@H]1CCCC[C@@H]1O)[C@H]1CN(Cc2ccc(-n3cccn3)cc2)c2ccccc2O1` [compound 7], for which the Cholinergic toxicity result in [4], in series [6] and in [7] was “devoid of cholinergic toxicity” each time. Further, the M1 agonism result in series [5] is given as “devoid of M1 agonism; also recorded: devoid of agonist activity in native systems”. Further, the “Reversal of cognitive deficits induced by atypical antipsychotics” value in series [8] is reported as “reverse the cognitive deficits induced by atypical antipsychotics”. Consider `O=C(N[C@H]1CCCC[C@@H]1O)C1CN(Cc2ccc(-n3cccn3)cc2)c2ccccc2O1` (some centres unmarked) [compound 14], for which the “Predicted hepatic clearance CLhep, human” value in series [9] is given as 11.1 mL/min/kg. The EC50 in series [10], in series [12], in series [13] and in series [14] was greater than 30 µM each time. Besides, the “M1 pEC50” value in [11] was 6.10 ± 0.13. In addition, in [2], the Route of metabolism entry is “P450-mediated debenzylation to afford 26”. In the case of `O=C(N[C@H]1CCCC[C@@H]1O)C1Cc2ccccc2N(Cc2ccc(-n3cccn3)cc2)C1` (some centres unmarked) [compound 15], the “M1 PAM activity in words (relative to 14 or comparators)” value in series [1] is recorded as “essentially equipotent to 14”. Regarding `O=C(N[C@H]1CCCC[C@@H]1O)C1CN(Cc2ccc(-n3cccn3)nc2)c2ccccc2O1` (some centres unmarked) [compound 18], the “M1 PAM activity in words (relative to 14 or comparators)” value in [1] was “equipotent to 14”. `O=C(N[C@H]1CCCC[C@@H]1O)C1CN(Cc2ccc(-n3cccn3)cc2)c2c(F)cccc2O1` (some centres unmarked) [compound 21]: the “Fold decrease in M1 PAM activity relative to 14” value in series [1] (relative to 14) is on record as ~ 3 fold.

Take `O=C(N[C@H]1CCCC[C@@H]1O)C1CN(Cc2ccc(-n3cccn3)cc2)c2cc(F)ccc2O1` (some centres unmarked) [compound 22]: in series [1] (relative to 14), the “Fold increase in M1 PAM potency relative to 14” value was ~ 3 fold. As for `O=C(N[C@H]1CCCC[C@@H]1O)C1CN(Cc2ccc(-n3cccn3)cc2)c2cccc(F)c2O1` (some centres unmarked) [compound 24], in series [1] (relative to 14), the “Fold increase in M1 PAM potency relative to 14” value is roughly 7 fold.

By EC50 is commonly meant the concentration giving half of the maximal effect.
